These results are taken from ChEMBL document CHEMBL5338733, “Heterobifunctional Ligase Recruiters Enable pan-Degradation of Inhibitor of Apoptosis Proteins” (J Med Chem, 2023).

Each structure is given as a SMILES string. Calls of active or inactive are those of the source. No cut-off for these calls is given here. Some results are limits rather than exact numbers.

One experiment relates to RPMI-8226. Put plainly: Cytotoxicity against human RPMI-8226 cells assessed as reduction in cell viability measured after 96 hrs in presence of TNF-alpha by CellTiter-Glo luminescent assay. Format: functional, cell-based. Conditions: RPMI-8226, 96 h. The essentials: (§1)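 Cells kept in RPMI-1640 with 10% FBS, 1% penicillin/streptomycin and 1% L-glutamine at 37 °C, 5% CO2. Seeded with compounds and incubated 96 h at 37 °C with TNF-α at 1 ng/mL. Viability read by CellTiter-Glo luminescence and normalized to DMSO-treated control. Mean ± SD of biological triplicates.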
(In general: Cellular ATP, detected with luciferase, serves as a proxy for viable cell number.)

The test system of the next experiment is K562. Briefly: Cytotoxicity against human K562 cells assessed as reduction in cell viability measured after 96 hrs in presence of TNF-alpha by CellTiter-Glo luminescent assay. Format: functional, cell-based. Conditions: K562, 96 h. The method in brief: as §1
Experiment [1] has as its target E3 ubiquitin-protein ligase XIAP (Homo sapiens) (UniProt P98170). Briefly: Induction of XIAP degradation in human MM1.S cells at 1 uM incubated for 16 hrs by western blot analysis. Format: cell-based. The method in brief: (§2)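 MM.1S cells treated 16 h at the stated concentration. Lysed, run on SDS-PAGE and transferred to PVDF. Probed with primary antibodies overnight at 4 °C, then HRP secondaries, with ECL detection. Band densitometry normalized to loading control and to DMSO-treated cells. Averages of at least three independent experiments.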
For orientation: A western blot detects proteins with antibodies after separation by electrophoresis.

For the next experiment, the system named is SU-DHL-6. Put plainly: Cytotoxicity against human SU-DHL-6 cells assessed as reduction in cell viability measured after 96 hrs in presence of TNF-alpha by CellTiter-Glo luminescent assay. Format: functional, cell-based. Conditions: SU-DHL-6, 96 h. The method in brief:
(§3)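 Cells seeded with compound at indicated concentrations ± TNF-α 1 ng/mL, incubated 96 h at 37 °C; viability by CellTiter-Glo luminescence, normalized to DMSO control; mean ± SD of biological triplicates. NCI-H929 cultured in RPMI-1640/10% FBS with 2-mercaptoethanol and sodium pyruvate; other lines in RPMI-1640/10% FBS, 37 °C, 5% CO2.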

For another experiment, the system named is MOLM-13. Briefly: Cytotoxicity against human MOLM-13 cells assessed as reduction in cell viability measured after 96 hrs in presence of TNF-alpha by CellTiter-Glo luminescent assay. Conditions: MOLM-13, 96 h. Format: functional, cell-based. The method in brief: as §1
The target in experiment [2] is Baculoviral IAP repeat-containing protein 3 (Homo sapiens) (UniProt Q13489). Put plainly: Induction of cIAP2 degradation in human MM1.S cells at 1 uM incubated for 16 hrs by western blot analysis. Format: cell-based. The method in brief: as §2
In experiment [3] the target is von Hippel-Lindau disease tumor suppressor (Homo sapiens) (UniProt P40337). Briefly: Induction of VHL30 degradation in human MM1.S cells assessed as remaining protein level at 0.1 uM incubated for 16 hrs by western blot analysis. Format: cell-based. The method in brief: as §2
The subject of the next experiment is NCI-H929. Put plainly: Cytotoxicity against human NCI-H929 cells assessed as reduction in cell viability measured after 96 hrs in presence of TNF-alpha by CellTiter-Glo luminescent assay. Format: functional, cell-based. Conditions: NCI-H929, 96 h. The essentials:
as §3

Experiment [4] addresses Baculoviral IAP repeat-containing protein 3 (Homo sapiens) (UniProt Q13489). Briefly: Induction of cIAP2 degradation in human MM1.S cells assessed as remaining protein level at 0.1 uM incubated for 16 hrs by western blot analysis. Format: cell-based. The essentials:
(§4)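 Lysed, run on SDS-PAGE and transferred to PVDF. Probed with primary antibodies overnight at 4 °C, then HRP secondaries, with ECL detection. Band densitometry normalized to loading control and to DMSO-treated cells. Averages of at least three independent experiments.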

Another experiment has as its system DB. Put plainly: Cytotoxicity against human DB cells assessed as reduction in cell viability measured after 96 hrs in presence of TNF-alpha by CellTiter-Glo luminescent assay. Format: functional, cell-based. The method in brief: as §1
A further experiment has as its system HEL. Put plainly: Cytotoxicity against human HEL cells assessed as reduction in cell viability measured after 96 hrs in presence of TNF-alpha by CellTiter-Glo luminescent assay. Format: functional, cell-based. The essentials:
as §1

The subject of the next experiment is SUD4. Briefly: Cytotoxicity against human SU-DHL-4 cells assessed as reduction in cell viability measured after 96 hrs in presence of TNF-alpha by CellTiter-Glo luminescent assay. Format: functional, cell-based. Particulars: SU-DHL-4, 96 h. The essentials:
as §1

In the next experiment the test system is JJN-3. Put plainly: Cytotoxicity against human JJN-3 cells assessed as reduction in cell viability measured after 96 hrs in presence of TNF-alpha by CellTiter-Glo luminescent assay. Format: functional, cell-based. Particulars: JJN-3, 96 h. The essentials: as §1
The target in experiment [5] is von Hippel-Lindau disease tumor suppressor (Homo sapiens) (UniProt P40337). Put plainly: Induction of VHL30 degradation in human MM1.S cells at 1 uM incubated for 16 hrs by western blot analysis. Format: cell-based. The essentials: as §2
Experiment [6] shares this target. Put plainly: Induction of VHL19 degradation in human MM1.S cells at 1 uM incubated for 16 hrs by western blot analysis. Format: cell-based. The method in brief:
as §2

Experiment [7] has as its target Baculoviral IAP repeat-containing protein 2 (Homo sapiens) (UniProt Q13490). Briefly: Induction of cIAP1 degradation in human MM1.S cells at 1 uM incubated for 16 hrs by western blot analysis. Format: cell-based. The essentials:
as §2

Experiment [8] shares this target. Briefly: Induction of cIAP1 degradation in human MM1.S cells assessed as remaining protein level at 0.1 uM incubated for 16 hrs by western blot analysis. Format: cell-based. The method in brief: as §4

Chain of von Hippel-Lindau disease tumor suppressor (Homo sapiens) (P40337 whole entry, looked up): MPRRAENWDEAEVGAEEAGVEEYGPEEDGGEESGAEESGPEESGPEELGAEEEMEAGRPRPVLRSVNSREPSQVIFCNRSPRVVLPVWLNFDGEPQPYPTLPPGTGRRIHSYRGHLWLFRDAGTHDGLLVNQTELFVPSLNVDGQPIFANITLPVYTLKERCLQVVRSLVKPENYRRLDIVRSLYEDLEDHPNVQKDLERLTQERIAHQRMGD
Chain of Baculoviral IAP repeat-containing protein 3 (Homo sapiens) (Q13489 whole entry): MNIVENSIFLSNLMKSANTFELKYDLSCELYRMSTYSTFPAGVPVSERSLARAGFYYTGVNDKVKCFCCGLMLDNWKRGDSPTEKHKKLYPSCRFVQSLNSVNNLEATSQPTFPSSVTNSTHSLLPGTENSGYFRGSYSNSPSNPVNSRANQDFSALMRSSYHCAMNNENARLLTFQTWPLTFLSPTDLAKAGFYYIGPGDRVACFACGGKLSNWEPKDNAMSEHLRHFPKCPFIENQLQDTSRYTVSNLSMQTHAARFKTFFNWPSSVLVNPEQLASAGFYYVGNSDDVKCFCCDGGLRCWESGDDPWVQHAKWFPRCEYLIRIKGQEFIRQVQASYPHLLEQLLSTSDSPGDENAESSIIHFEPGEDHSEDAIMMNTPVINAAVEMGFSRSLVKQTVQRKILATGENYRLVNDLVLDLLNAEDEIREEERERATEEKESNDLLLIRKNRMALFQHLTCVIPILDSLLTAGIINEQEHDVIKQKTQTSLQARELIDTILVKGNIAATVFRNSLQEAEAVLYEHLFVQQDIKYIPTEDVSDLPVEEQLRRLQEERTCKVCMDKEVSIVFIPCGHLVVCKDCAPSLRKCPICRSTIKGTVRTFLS
Chain of Baculoviral IAP repeat-containing protein 2 (Homo sapiens) (Q13490 whole entry): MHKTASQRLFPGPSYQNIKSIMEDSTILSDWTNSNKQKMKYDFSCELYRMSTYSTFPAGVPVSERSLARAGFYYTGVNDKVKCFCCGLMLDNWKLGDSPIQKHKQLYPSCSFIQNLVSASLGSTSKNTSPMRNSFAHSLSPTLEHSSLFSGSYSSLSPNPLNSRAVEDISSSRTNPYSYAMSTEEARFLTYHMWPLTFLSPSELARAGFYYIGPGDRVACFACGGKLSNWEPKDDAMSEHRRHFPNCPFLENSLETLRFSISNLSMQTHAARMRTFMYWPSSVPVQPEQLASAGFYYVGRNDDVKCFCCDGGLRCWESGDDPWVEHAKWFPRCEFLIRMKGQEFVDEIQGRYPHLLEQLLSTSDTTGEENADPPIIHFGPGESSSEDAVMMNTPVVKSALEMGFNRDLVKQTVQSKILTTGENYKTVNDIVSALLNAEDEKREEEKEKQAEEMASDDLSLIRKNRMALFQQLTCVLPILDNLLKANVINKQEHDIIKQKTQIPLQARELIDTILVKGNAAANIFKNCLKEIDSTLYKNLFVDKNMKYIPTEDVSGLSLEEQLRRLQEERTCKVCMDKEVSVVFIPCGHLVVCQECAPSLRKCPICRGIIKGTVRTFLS
Chain of E3 ubiquitin-protein ligase XIAP (Homo sapiens) (P98170 whole entry): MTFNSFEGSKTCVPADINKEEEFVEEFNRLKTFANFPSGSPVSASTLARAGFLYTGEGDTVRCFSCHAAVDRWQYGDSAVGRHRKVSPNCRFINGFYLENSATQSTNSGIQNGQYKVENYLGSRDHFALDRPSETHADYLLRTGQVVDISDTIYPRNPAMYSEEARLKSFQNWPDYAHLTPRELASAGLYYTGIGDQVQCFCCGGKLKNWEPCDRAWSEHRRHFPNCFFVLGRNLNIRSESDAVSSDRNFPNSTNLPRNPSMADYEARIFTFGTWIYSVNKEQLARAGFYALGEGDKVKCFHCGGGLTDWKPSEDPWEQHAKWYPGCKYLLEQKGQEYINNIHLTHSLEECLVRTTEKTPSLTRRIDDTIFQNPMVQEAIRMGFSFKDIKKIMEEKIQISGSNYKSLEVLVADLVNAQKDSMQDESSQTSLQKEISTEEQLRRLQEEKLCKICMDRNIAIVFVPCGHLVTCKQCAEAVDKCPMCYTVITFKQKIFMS

As for `Cc1ncsc1-c1ccc(CNC(=O)[C@@H]2C[C@@H](O)CN2C(=O)[C@@H](NC(=O)C2(C#N)CC2)C(C)(C)C)cc1`, the 50% inhibitory concentration (IC50) with RPMI-8226, in the experiment with K562, in the experiment with SU-DHL-6, with MOLM-13, in the experiment on NCI-H929 and in the experiment on DB was above 10 µM throughout. Further, the IC50 with HEL, in the experiment on SUD4 and in the experiment with JJN-3 was above 10 µM throughout. Besides, the result in experiment [1], in experiment [2], in [5], in [6] and in experiment [7] was inactive. For the same compound, the Activity in [3] worked out at 95%; in experiment [4], 81%; in [8] it was 95%.

As a reminder, the IC50 is the concentration needed to halve the response being measured.
